These results are taken from ChEMBL document CHEMBL1139378, “Dual integrin and gastrin-releasing peptide receptor targeted tumor imaging using 18F-labeled PEGylated RGD-bombesin heterodimer 18F-FB-PEG3-Glu-RGD-BBN” (J Med Chem, 2009).

Series [1] can be described thus: Drug uptake in human PC3 cells xenografted mouse tumor at 3.7 MBq, iv after 120 mins by micro PET imaging. To be noted: in vivo, 2 h. Format: ADME, organism-based, Neoplasm, PC-3. Summed up:
(§1)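 PC-3 xenograft nude mice (tumors 100–300 mm³) were given ~3.7 MBq (100 μCi) i.v. by tail vein under isoflurane. Static 5-min scans were taken at 30 min, 1 and 2 h (n = 4), plus a 35-min dynamic scan starting 1 min pi in one mouse. Images were OSEM-reconstructed without attenuation correction. Tumor and organ %ID/g came from ROIs on decay-corrected coronal images, assuming 1 g/mL density.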
(In general: Xenograft models place foreign cells or tissue in a host animal.)

The next series deals with Spleen. The series is described as follows: Biodistribution in human PC3 cells xenografted athymic nude mouse spleen at 0.74 MBq, iv after 1 hr. Format: ADME, organism-based, PC-3. To be noted: in vivo. Summed up:
(§2)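 PC-3 human prostate carcinoma cells were grown in F-12K with 10% FBS, and 5×10^6 cells were injected s.c. into the right front flank of male athymic nude mice. Each mouse received 0.74 MBq (20 μCi) tracer and was sacrificed at 1 h pi. Tissues were wet-weighed and γ-counted against an injectate aliquot. Values are %ID/g normalized to 20 g body mass, mean ± SD, n = 4.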

The next series deals with Bone. As to the kind of experiment: Biodistribution in human PC3 cells xenografted athymic nude mouse bone at 0.74 MBq, iv after 1 hr. Format: ADME, organism-based, Bone element, PC-3. To be noted: in vivo. The procedure, abridged: as §2
A short description of series [2]: Drug uptake in human PC3 cells xenografted mouse tumor at 3.7 MBq, iv after 5 mins by micro PET imaging. Format: ADME, organism-based, Neoplasm, PC-3. To be noted: in vivo. The procedure, abridged:
as §1

Series [3] in a line: Drug uptake in human PC3 cells xenografted mouse tumor at 3.7 MBq, iv after 15 mins by micro PET imaging. Format: ADME, organism-based, Neoplasm, PC-3. As to conditions: in vivo, 0.25 h. Summed up:
as §1

Series [4] is described as follows: Drug uptake in human PC3 cells xenografted mouse tumor at 3.7 MBq, iv after 30 mins by micro PET imaging. Format: ADME, organism-based, Neoplasm, PC-3. To be noted: in vivo, 0.5 h. Summed up: as §1
The subject of series [5] is Liver. As to the kind of experiment: Drug uptake in human PC3 cells xenografted mouse liver at 3.7 MBq, iv after 30 mins by micro PET imaging. As to conditions: in vivo, 0.5 h. Format: ADME, organism-based, PC-3. The procedure, abridged:
as §1

The subject of the next series is Kidney. As to the kind of experiment: Biodistribution in human PC3 cells xenografted athymic nude mouse kidney at 0.74 MBq, iv after 1 hr. Format: ADME, organism-based, PC-3. To be noted: in vivo. The procedure, abridged:
as §2

Series [6] in a line: Ratio of drug uptake in tumor to muscle from human PC3 cells xenografted mouse at 3.7 MBq, iv after 120 mins by micro PET imaging. Format: ADME, organism-based, PC-3. To be noted: in vivo, 2 h. Summed up: (§3)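 Tumor/nontumor ratios were calculated from ROI-derived %ID/g on decay-corrected 5-min static microPET scans at 2 h after ~3.7 MBq i.v. tracer in PC-3 xenograft nude mice (n = 4).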

For series [7], the system named is PC-3. The series is described as follows: Inhibition of cellular uptake in human PC3 cells after 60 mins in presence of RGD and BBN. To be noted: pc-3, 1 h.
Series [8] relates to PC-3. The series is described as follows: Cellular uptake in human PC3 cells after 30 mins. Format: ADME, cell-based. To be noted: pc-3, 0.5 h. Summed up: (§4)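 PC-3 cells were seeded at 5×10^5 per well and left overnight, then PBS-rinsed and incubated with ~0.3 μCi/well radiotracer in culture medium at 37 or 4 °C for 15–120 min. Cells were washed with chilled PBS, trypsinized and γ-counted. Uptake is % of added radioactivity; two experiments, triplicate wells.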

Series [9] can be described thus: Drug uptake in human PC3 cells xenografted mouse tumor at 3.7 MBq, iv after 60 mins by micro PET imaging. Format: ADME, organism-based, Neoplasm, PC-3. As to conditions: in vivo, 1 h. Summed up:
as §1

The test system of series [10] is PC-3. As to the kind of experiment: Cellular uptake in human PC3 cells after 60 mins. Format: ADME, cell-based. To be noted: pc-3, 1 h. Summed up:
as §4

Series [11] has as its system PC-3. As to the kind of experiment: Inhibition of cellular uptake in human PC3 cells after 60 mins in presence of RGD. To be noted: pc-3, 1 h.
Another series concerns Blood. The series is described as follows: Biodistribution in human PC3 cells xenografted athymic nude mouse blood at 0.74 MBq, iv after 1 hr. To be noted: in vivo. Format: ADME, organism-based, PC-3. The procedure, abridged:
as §2

Series [12] concerns PC-3. The series is described as follows: Cellular uptake in human PC3 cells after 120 mins. As to conditions: pc-3, 2 h. Format: ADME, cell-based. Summed up: as §4
In series [13] the test system is PC-3. The series is described as follows: Cellular uptake in human PC3 cells after 15 mins. Format: ADME, cell-based. As to conditions: pc-3, 0.25 h. The procedure, abridged:
as §4

The test system of a further series is Muscle tissue. The series is described as follows: Biodistribution in human PC3 cells xenografted athymic nude mouse muscle at 0.74 MBq, iv after 1 hr. Format: ADME, organism-based, PC-3. To be noted: in vivo. Summed up: as §2
Series [14] can be described thus: Drug uptake in human PC3 cells xenografted mouse tumor at 3.7 MBq, iv by micro PET imaging in presence of RGD and BBN. Format: ADME, organism-based, Neoplasm, PC-3. To be noted: in vivo. The procedure, abridged:
(§5)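 PC-3 tumor-bearing mice were co-injected i.v. with 3.7 MBq tracer and a blocking dose of c(RGDyK) (10 mg/kg), Aca-BBN(7–14) (15 mg/kg), or both. A 5-min static microPET scan was taken at 1 h pi (n = 3), and ROI-derived %ID/g was measured on decay-corrected coronal images.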

Series [15] is described as follows: Drug uptake in human PC3 cells xenografted mouse tumor at 3.7 MBq, iv by micro PET imaging in presence of BBN. Format: ADME, organism-based, Neoplasm, PC-3. As to conditions: in vivo. The procedure, abridged:
as §5

The nature of series [16]: Drug uptake in human PC3 cells xenografted mouse tumor at 3.7 MBq, iv by micro PET imaging in presence of RGD. Format: ADME, organism-based, Neoplasm, PC-3. To be noted: in vivo. The procedure, abridged:
as §5

Series [17] can be described thus: Ratio of drug uptake in tumor to kidneys from human PC3 cells xenografted mouse at 3.7 MBq, iv after 120 mins by micro PET imaging. To be noted: in vivo, 2 h. Format: ADME, organism-based, PC-3. Summed up:
as §3

Series [18] relates to Liver. As to the kind of experiment: Biodistribution in human PC3 cells xenografted athymic nude mouse liver at 0.74 MBq, iv after 1 hr. To be noted: in vivo. Format: ADME, organism-based, PC-3. The procedure, abridged: as §2
In another series the test system is Heart. The series is described as follows: Biodistribution in human PC3 cells xenografted athymic nude mouse heart at 0.74 MBq, iv after 1 hr. Format: ADME, organism-based, PC-3. As to conditions: in vivo. The procedure, abridged: as §2
The nature of series [19]: Ratio of drug uptake in tumor to blood from human PC3 cells xenografted mouse at 3.7 MBq, iv after 120 mins by micro PET imaging. Format: ADME, organism-based, PC-3. As to conditions: tumour, 2 h. Summed up:
as §3

Series [20] can be described thus: Biodistribution in human PC3 cells xenografted athymic nude mouse tumor at 0.74 MBq, iv after 1 hr. Format: ADME, organism-based, Neoplasm, PC-3. To be noted: in vivo. The procedure, abridged: as §2
Series [21] has as its system PC-3. As to the kind of experiment: Inhibition of cellular uptake in human PC3 cells after 60 mins in presence of BBN. To be noted: pc-3, 1 h.
A short description of series [22]: Ratio of drug uptake in tumor to liver from human PC3 cells xenografted mouse at 3.7 MBq, iv after 120 mins by micro PET imaging. Format: ADME, organism-based, PC-3. To be noted: in vivo, 2 h. Summed up: as §3
In series [23] the target is Gastrin-releasing peptide receptor (Homo sapiens) (UniProt P30550). As to the kind of experiment: Displacement of [125I][Tyr4]BBN form gastrin-releasing peptide receptor in human PC3 cells.
Chain of Gastrin-releasing peptide receptor (Homo sapiens) (P30550 whole entry, looked up): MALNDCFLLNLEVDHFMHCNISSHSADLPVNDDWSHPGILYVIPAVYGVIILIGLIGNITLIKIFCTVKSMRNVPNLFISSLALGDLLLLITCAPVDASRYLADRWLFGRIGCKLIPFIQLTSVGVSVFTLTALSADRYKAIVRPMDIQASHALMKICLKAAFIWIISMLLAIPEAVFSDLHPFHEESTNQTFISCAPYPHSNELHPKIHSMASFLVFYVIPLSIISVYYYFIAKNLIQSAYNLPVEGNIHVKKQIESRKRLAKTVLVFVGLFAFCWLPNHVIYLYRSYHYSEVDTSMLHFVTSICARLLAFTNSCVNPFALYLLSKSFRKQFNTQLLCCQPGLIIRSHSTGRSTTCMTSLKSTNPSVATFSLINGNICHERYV

Take `CSCC[C@@H](NC(=O)[C@H](CC(C)C)NC(=O)[C@@H](Cc1c[nH]cn1)NC(=O)CNC(=O)[C@H](NC(=O)[C@H](C)NC(=O)[C@@H](Cc1c[nH]c2ccccc12)NC(=O)[C@H](CCC(N)=O)NC(=O)CCCCCNC(=O)CC[C@H](NC(=O)COCCOCCOCCNC(=O)c1ccc([18F])cc1)C(=O)NCCCC[C@H]1NC(=O)[C@@H](CCCNC(=N)N)NC(=O)CNC(=O)[C@@H](CC(=O)O)NC(=O)[C@H](Cc2ccc(O)cc2)NC1=O)C(C)C)C(N)=O`: the Drug uptake in [1] was 2.88 % ID/g; with Spleen it was 2 % ID/g; with Bone, 2 % ID/g; in series [2] it was 3.54 % ID/g; in series [3] it was 4.86 % ID/g; in [4], 6.35 % ID/g. The Drug uptake in the series with Liver [5] was determined as 2 % ID/g; with Kidney, 4.87 % ID/g; with PC-3 [8] it was 5.51%; in [9], 4.41 % ID/g; in the series with PC-3 [10], 5.87%; with Blood it was 2 % ID/g. For the same compound, the Drug uptake in the series on PC-3 [12] turned out to be 6.65%; in the series with PC-3 [13] it was 4.72%; with Muscle tissue, 2 % ID/g; in series [14], 0.43 % ID/g; in [15], 1.58 % ID/g; in series [16], 2.19 % ID/g. Moreover, the Drug uptake in the series on Liver [18] stood at 2 % ID/g; in the series on Heart, 2 % ID/g; in [20], 4 % ID/g. The Ratio was 10.54 in series [6], 1.44 in series [17], 8.1 in series [19] and 6.43 in series [22]. The Inhibition (as a rule, the drop in the measured response relative to a control, in per cent) came out at 91.97% with PC-3 [7], 17.55% with PC-3 [11] and 83.67% with PC-3 [21].
`CSCC[C@H](NC(=O)[C@H](CC(C)C)NC(=O)[C@H](Cc1c[nH]cn1)NC(=O)CNC(=O)[C@@H](NC(=O)[C@H](C)NC(=O)[C@H](Cc1c[nH]c2ccccc12)NC(=O)[C@H](CCC(N)=O)NC(=O)CCCCCNC(=O)CC[C@H](NC(=O)COCCOCCOCCN)C(=O)NCCCC[C@@H]1NC(=O)[C@H](CCCNC(=N)N)NC(=O)CNC(=O)[C@H](CC(=O)O)NC(=O)[C@@H](Cc2ccc(O)cc2)NC1=O)C(C)C)C(N)=O`: in [23], the IC50 – broadly, the midpoint of a concentration-inhibition curve – stood at 85.4 nM.
In turn, `CSCC[C@@H](NC(=O)[C@H](CC(C)C)NC(=O)[C@@H](Cc1c[nH]cn1)NC(=O)CNC(=O)[C@H](NC(=O)[C@H](C)NC(=O)[C@@H](Cc1c[nH]c2ccccc12)NC(=O)[C@H](CCC(N)=O)NC(=O)CCCCCNC(=O)CC[C@H](NC(=O)COCCOCCOCCNC(=O)c1ccc(F)cc1)C(=O)NCCCC[C@H]1NC(=O)[C@@H](CCCNC(=N)N)NC(=O)CNC(=O)[C@@H](CC(=O)O)NC(=O)[C@H](Cc2ccc(O)cc2)NC1=O)C(C)C)C(N)=O` gave an IC50 in [23] (pc-3) of 73.3 nM. This counts as double-digit nanomolar.
